How the values were obtained:
[1] = target: T1, Short transient receptor potential channel 5 (Mus musculus) (UniProt Q9QX29); assay: Inhibition of mouse TRPC5 expressed in Flp-In-T-Rex-HEK293 cells assessed as reduction in […]-induced channel current at 3 uM by automated patch clamp method relative to control; type: cell-based
T1 sequence (whole entry): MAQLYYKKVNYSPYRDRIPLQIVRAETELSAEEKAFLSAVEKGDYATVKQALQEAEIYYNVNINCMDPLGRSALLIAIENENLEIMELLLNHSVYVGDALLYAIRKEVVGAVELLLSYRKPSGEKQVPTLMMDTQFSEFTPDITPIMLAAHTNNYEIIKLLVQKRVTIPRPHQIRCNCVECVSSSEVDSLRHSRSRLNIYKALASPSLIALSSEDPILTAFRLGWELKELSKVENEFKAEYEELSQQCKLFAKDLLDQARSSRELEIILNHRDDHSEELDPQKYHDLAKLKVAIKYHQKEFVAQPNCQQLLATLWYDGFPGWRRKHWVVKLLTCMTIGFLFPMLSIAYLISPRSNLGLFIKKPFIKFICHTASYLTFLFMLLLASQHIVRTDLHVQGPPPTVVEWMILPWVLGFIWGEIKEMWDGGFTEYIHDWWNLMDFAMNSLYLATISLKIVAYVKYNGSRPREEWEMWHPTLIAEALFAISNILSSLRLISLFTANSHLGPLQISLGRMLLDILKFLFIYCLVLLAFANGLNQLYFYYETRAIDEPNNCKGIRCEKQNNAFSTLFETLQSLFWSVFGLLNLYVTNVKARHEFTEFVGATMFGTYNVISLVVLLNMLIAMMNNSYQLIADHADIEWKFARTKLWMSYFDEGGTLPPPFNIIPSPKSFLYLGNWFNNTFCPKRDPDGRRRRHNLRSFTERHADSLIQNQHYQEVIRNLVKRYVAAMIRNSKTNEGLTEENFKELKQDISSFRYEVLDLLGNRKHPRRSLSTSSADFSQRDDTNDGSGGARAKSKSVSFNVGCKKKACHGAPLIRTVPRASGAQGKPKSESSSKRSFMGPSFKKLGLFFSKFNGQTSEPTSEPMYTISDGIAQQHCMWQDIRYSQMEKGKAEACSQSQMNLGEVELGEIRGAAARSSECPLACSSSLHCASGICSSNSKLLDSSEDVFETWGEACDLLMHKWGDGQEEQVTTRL
Outline: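 Automated patch clamp (Syncropatch), one concentration in one well, >10 cells. At least one session across two assay plates. DMSO vehicle and a reference inhibitor run as controls on every plate. Result expressed as % inhibition.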

[2] = target: T2, Short transient receptor potential channel 5 (Mus musculus, UniProt Q9QX29); assay: Inhibition of mouse TRPC5 expressed in Flp-In-T-Rex-HEK293 cells assessed as reduction in […]-induced channel current by automated patch clamp method; type: cell-based
T2 sequence (Q9QX29 whole entry): T1 sequence (whole entry)
Outline: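 Automated patch clamp (Syncropatch) with multiple concentrations in multiple wells. IC50 determined from these wells.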

[3] = Tmax in rat at 25 mg/kg, ip; type: ADME, organism-based; conditions: in vivo
Outline: (§1)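 Single intraperitoneal dose of 25 mg/kg in 5% DMSO, 10% Tween80, 85% PBS.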

[4] = AUC in rat at 25 mg/kg, ip; type: ADME, organism-based; conditions: in vivo; outline: as §1
[5] = Cmax in rat at 25 mg/kg, ip; type: ADME, organism-based; design: dose 25 mg/kg, route intraperitoneal; conditions: in vivo; outline: as §1

inhibition [1] [%] | Structure (SMILES) | other results
30 | Cc1nnc(CNc2nc3ccccc3n2Cc2ccccc2)s1 | –
31.2 | c1ccc(Cn2c(NCc3ccco3)nc3cccnc32)cc1 | –
61.6 | c1coc(CNc2nc3ccccc3n2CC2CCCCC2)c1 | –
45 | CC(Nc1nc2ccccc2n1Cc1ccccc1)c1nccs1 (configuration not stated) | –
123 | Cc1cc2nc(NCc3ccco3)n(Cc3ccccc3)c2cc1C | IC50 [2]: 12.3 µM
88.4 | COc1ccc(Cn2c(NCc3ccco3)nc3ccccc32)cc1F | IC50 [2]: 11.6 µM
94.6 | Cc1cccc(Cn2c(NCc3ccco3)nc3ccccc32)c1 | IC50 [2]: 4.8 µM
70.2 | Clc1cccc(Cn2c(NCc3ccco3)nc3ccccc32)c1 | –
28.2 | Clc1cc2nc(NCc3ccco3)n(Cc3ccccc3)c2cc1Cl | –
54.4 | Fc1ccccc1Cn1c(NCc2ccco2)nc2ccccc21 | –
19.8 | Cc1nc(CNc2nc3ccccc3n2Cc2ccccc2)no1 | –
-1.8 | c1ccc(Cn2c(NCc3ccccn3)nc3ccccc32)cc1 | –
23.6 | Fc1ccc(Cn2c(NCc3ccco3)nc3ccccc32)c(Cl)c1 | –
70.9 | Clc1ccc(Cn2c(NCc3ccco3)nc3ccccc32)cc1 | –
12 | c1ccc(Cn2c(NCc3cccnc3)nc3ccccc32)cc1 | –
21.7 | Fc1ccc(Cn2c(NCc3ccco3)nc3cccnc32)cc1 | –
82.3 | Cc1ccoc1CNc1nc2ccccc2n1Cc1ccccc1 | IC50 [2]: 6.93 µM
65.2 | c1coc(CNc2nc3ccccc3n2CC2CCCO2)c1 (configuration not stated) | –
32.8 | c1ccc(CNc2nc3ccccc3n2Cc2ccccc2)cc1 | –
117 | c1coc(CNc2nc3ccccc3n2CC2CCC2)c1 | –
19.1 | c1ccc(Cn2c(NCc3ncco3)nc3ccccc32)cc1 | –
17.4 | c1ccc(Cn2c(NCc3ccncc3)nc3ccccc32)cc1 | –

inhibition [1] [%] | Structure (SMILES) | other results
2.6 | Clc1ccccc1Cn1c(NCc2ccco2)nc2ccccc21 | –
128 | Fc1cc(Cl)ccc1Cn1c(NCc2ccco2)nc2ccccc21 | IC50 [2]: 18.1 µM
34.4 | c1coc(CNc2nc3ccccc3n2CCN2CCOCC2)c1 | –
41.7 | CN(Cc1ccco1)c1nc2ccccc2n1Cc1ccccc1 | –
18.9 | c1ccc(Cn2c(Nc3ccccc3)nc3ccccc32)cc1 | –
19.9 | c1ccc(Cn2c(Nc3cccnc3)nc3ccccc32)cc1 | –
18 | c1ccc(Cn2c(NCc3cc4ccccc4o3)nc3ccccc32)cc1 | –
38.5 | O=C(Nc1nc2ccccc2n1Cc1ccccc1)c1ccco1 | –
50.5 | N#Cc1ccc(Cn2c(NCc3ccco3)nc3ccccc32)cc1 | –
81.2 | CCCn1c(NCc2ccco2)nc2ccccc21 | IC50 [2]: 15.5 µM
35.7 | Cc1ncc(CNc2nc3ccccc3n2Cc2ccccc2)s1 | –
33.3 | c1ccc(Cn2c(NCc3cnco3)nc3ccccc32)cc1 | –
91.1 | Brc1ccc(OCCn2c(NCc3ccco3)nc3ccccc32)cc1 | –
47 | c1ccc(Cn2c(NCc3ccon3)nc3ccccc32)cc1 | –
61.9 | Fc1cccc(Cn2c(NCc3ccco3)nc3ccccc32)c1 | –
87 | Fc1ccc(Cn2c(NCc3ccco3)nc3ccccc32)c(F)c1 | IC50 [2]: 8.42 µM
91.4 | CC(Nc1nc2ccccc2n1Cc1ccccc1)c1ccco1 (configuration not stated) | IC50 [2]: 4.44 µM
150 | c1ccc(Cn2c(NCc3cccs3)nc3ccccc32)cc1 | IC50 [2]: 6.26 µM
42.5 | c1ccc(Cn2c(NCc3nccs3)nc3ccccc32)cc1 | –
19 | Cc1nc2ccccc2n1Cc1ccccc1 | –
– | Fc1ccc(Cn2c(NCc3ccco3)nc3ccccc32)cc1 | IC50 [2]: 1.82 µM
100 | c1ccc(Cn2c(NCc3ccco3)nc3ccccc32)cc1 | IC50 [2]: 4.06 µM; Tmax [3]: 6.6 min; AUC [4]: 1130 ng·h/mL; Cmax [5]: 687 ng/mL
